TAAR1 antagonist – antagonists of human TAAR1 | inhibition, % at 3 µM | 1.5% of 360,000 active | CHO RD-HGA16 TAAR1, Fluo-8 calcium fluorescence, antagonist;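 active = inhibition above a per-plate cutoff, the mean inhibition of test compounds on that plate plus 3 SD, cut at about 49% in these data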;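 note: 0% = DMSO plus EC80 beta-PEA response and 100% = DMSO alone without agonist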
Target sequence (Q96RJ0 whole entry, looked up): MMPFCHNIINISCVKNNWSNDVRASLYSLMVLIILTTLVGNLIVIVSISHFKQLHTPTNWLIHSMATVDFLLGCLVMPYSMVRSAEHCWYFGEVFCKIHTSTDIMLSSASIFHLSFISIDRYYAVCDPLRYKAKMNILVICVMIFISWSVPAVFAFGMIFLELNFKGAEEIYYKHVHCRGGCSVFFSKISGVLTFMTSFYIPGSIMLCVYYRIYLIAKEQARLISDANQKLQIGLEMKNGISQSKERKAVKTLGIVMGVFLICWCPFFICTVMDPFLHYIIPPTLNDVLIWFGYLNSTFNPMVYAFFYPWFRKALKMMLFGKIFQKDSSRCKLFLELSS
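Material: CHO RD-HGA16 cells bearing hTAAR1; compound dosing: one-point dosing, 3 µM nominal final; schedule: dye loading 75 min at 37 °C, then 30 min room temperature; measured by: calcium fluorescence with Fluo-8; control set: vehicle and agonist controls; replication: n of 1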
OXTR potentiator – potentiators of human oxytocin receptor; AID 2445; CHO-OTR cells, Fluo-8 calcium fluorescence, potentiator mode; 0% = oxytocin EC15, 100% = EC100; 0.061% of 320,000 active; activation, % at 3 µM; P30559;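 active = activation above that plate's cutoff, the mean activation of tested compounds plus 3 SD, cut at about 6.6% in these data, passing the limit was not always enough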;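 note: 100% uses oxytocin at 75 nM as the full agonist control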
Target sequence (P30559 whole entry, looked up): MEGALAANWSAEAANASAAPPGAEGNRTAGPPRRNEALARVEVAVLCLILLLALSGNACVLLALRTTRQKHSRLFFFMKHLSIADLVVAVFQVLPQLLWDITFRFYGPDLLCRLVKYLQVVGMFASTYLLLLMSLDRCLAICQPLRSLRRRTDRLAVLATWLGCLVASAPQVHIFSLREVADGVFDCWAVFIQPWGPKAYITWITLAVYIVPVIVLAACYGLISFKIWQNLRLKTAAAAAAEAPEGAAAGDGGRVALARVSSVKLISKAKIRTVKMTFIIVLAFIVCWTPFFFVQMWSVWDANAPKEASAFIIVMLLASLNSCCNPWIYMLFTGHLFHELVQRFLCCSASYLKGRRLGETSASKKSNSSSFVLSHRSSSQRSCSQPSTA
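Dosing: Single dose, 3.0 µM nominal final compound concentration | Material: Human OTR in CHO cells | Technique: Kinetic Fluo-8 calcium fluorescence | Benchmarks: EC15 oxytocin alone as 0%, 75 nM oxytocin as 100% | Probe or stimulus: Oxytocin at about EC15, sub-maximal agonist stimulus | Incubation: Compound 6 min at room temperature before oxytocin, 100 s read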
V1R ag counter – V1a receptor agonism, counter-screen for OXTR agonists. P37288. 0.25% of 320,000 active. activation, % at 3 µM. CHO-V1R cells, Fluo-8 calcium fluorescence, agonist mode; 0% DMSO, 100% 3 nM vasopressin;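 active = activation above the mean activation of all tested compounds plus 3 SD, per screening run, cut at about 20% in these data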;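 note: signal is peak over basal fluorescence ratio across a 100 second FLIPR read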
TAAR1 ag – agonists of human TAAR1; Q96RJ0; CHO RD-HGA16 TAAR1, Fluo-8 calcium fluorescence; vehicle wells 0%, saturating PEA agonist 100%; activation, % at 3 µM; 0.99% of 360,000 active;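 active = activation above the mean activation of all test compounds in the run plus 3 SD, cut at about 38% in these data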
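Test system: RD-HGA16 (CHO) cells co-expressing Gα16 and hTAAR1 | Doses: Single dose, 3 µM | Schedule: 17-24 h seeding, 75 min 37 °C dye, 30 min RT | Evaluation: % activation from peak over basal fluorescence ratio, DMSO-to-PEA scaled | Technique: Kinetic Fluo-8 calcium fluorescence | Benchmarks: Low control DMSO, high control PEA (EC100)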
OXTR agonist – activates the human oxytocin receptor; P30559; CHO-OTR cells, Fluo-8 calcium fluorescence; normalized: DMSO 0%, oxytocin 100%; activation, % at 3 µM; 0.32% of 320,000 active;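 active = activation above the mean of all tested compounds plus 3 SD, cutoff set per screening run, cut at about 20% in these data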;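 note: peak over basal fluorescence ratio from a 100 s FLIPR kinetic read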
TAAR1 ag confirm – human TAAR1 agonism, confirmed; shares compounds with TAAR1 ag; 82% of 2,400 active; activation, % at 3 µM; AID 651783; CHO RD-HGA16 TAAR1, Fluo-8 calcium fluorescence; scaled: DMSO 0%, maximal phenethylamine 100%;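 active = activation above a cutoff set at the run's mean compound activation plus 3 SD, cut at about 39% in these data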
Ga16 nonsel ag – nonselective agonist in parental cells, TAAR1 agonist counter-screen; CHO-Ga16 parental, Fluo-8 calcium fluorescence; normalized to maximal ATP response, DMSO zero; activation, % at 3 µM; 50% of 2,400 active; shares compounds with TAAR1 ag; AID 651787;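 active = activation above the run cutoff, the mean activation over all tested wells plus 3 SD, cut at about 12% in these data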;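 note: 0% = DMSO wells and 100% = maximal ATP response on the peak over basal ratio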
TAAR1 desens – counter-screen for human TAAR1 agonists: agonists that desensitize TAAR1. shares compounds with TAAR1 ag. CHO RD-HGA16 hTAAR1, Fluo-8 calcium, beta-PEA response inhibition. inhibition, % at 3 µM. 46% of 2,400 active;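 active = inhibition above the run cutoff, the mean inhibition of all test compounds plus 3 SD, cut at about 49% in these data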;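 note: beta-PEA stimulus applied at its EC80; loss of beta-PEA calcium signal after compound pretreatment read as receptor desensitization; 0% = DMSO with beta-PEA at EC80 and 100% = DMSO alone without agonist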
Ga16 nonsel ant – nonselective Ga16 antagonism, counter-screen | shares compounds with TAAR1 ag | CHO-Ga16 ATP-induced calcium, Fluo-8 fluorescence | inhibition, % at 3 µM | 39% of 2,400 active | AID 651952;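 active = inhibition above the plate's mean compound inhibition plus 3 SD, computed per plate, cut at about 22% in these data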;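 note: 0% = EC80 ATP with DMSO and 100% = DMSO wells without ATP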
* hit, by the source's call; nt = no result shown; ! = not active in a repeat. Most compounds without a hit are left out; they make up all but 2.3% or so of the library.

SMILES	TAAR1 antagonist	OXTR potentiator	V1R ag counter	TAAR1 ag	OXTR agonist	TAAR1 ag confirm	Ga16 nonsel ag	TAAR1 desens	Ga16 nonsel ant
COCCNC(=O)C(c1ccc(Cl)cc1)N(CCOC)C(=O)CCC(=O)Nc1ccccn1 (stereo not given)	-6	-9	1	3	2	nt	nt	nt	nt
CC(C)C(=O)NC(=S)Nc1ccc(S(=O)(=O)Nc2ccccc2)cc1	17	-9	11	23	5	nt	nt	nt	nt
COC(=O)CSc1[nH]c2ccccc2c1[N+](=O)[O-]	-18	6	0	10	0	nt	nt	nt	nt
O=C(N/N=C/c1ccco1)c1cc(-c2ccc3ccccc3c2)n[nH]1	71*	-14	0	48*	3	67*	53*	96*	88*
Cc1cc(C)nc(Nc2nc(C(N)Cc3ccc(Cl)cc3)cs2)n1 (stereo not given)	50*	nt	nt	63*	nt	45*	27*	31	33*
CCc1nc2ccc(C(=O)NCCc3ccccc3OC)cc2nc1CC	11	-10	-2	-3	-3	nt	nt	nt	nt
COCCCNC(=O)CCc1nc(-c2ccccc2Cl)no1	-11	-3	1	0	-1	nt	nt	nt	nt
O=C(CNS(=O)(=O)c1ccc(F)c(Cl)c1)NCCc1ccccc1	-26	-16	0	45*	-1	65*	8	13	-1
COc1ccc2cc(CN(CCc3ccccc3)Cc3nnnn3Cc3ccco3)c(=O)[nH]c2c1	49*	-19	0	80*	0	46*	8	49*	27*
CCC(CC)N1CCN(Cc2nc3ccc([N+](=O)[O-])cc3c(=O)n2-c2ccccc2F)CC1	-15	-10	0	1	0	nt	nt	nt	nt
COc1cccc(-c2cnc(C(O)c3ccccc3)[nH]2)c1 (stereo not given)	-2	nt	nt	4	nt	nt	nt	nt	nt
O=C(NCN1CCc2ccccc2C1)c1cnccn1	57*	3	1	95*	1	88*	0	65*	8
COC(=O)c1c(-c2ccc(Br)cc2)csc1NC(=O)Cc1ccc(OC)c(OC)c1	42	-9	1	8	0	nt	nt	nt	nt
O=C(NCC(c1ccco1)N1CCc2ccccc2C1)c1ccc(F)cc1 (stereo not given)	-18	-14	-1	46*	-2	19	1	1	11
COc1cccc(-c2nc(NC(C)(C)C)c3ccccc3n2)c1O	19	-22	-1	13	9	nt	nt	nt	nt
Cc1ccc(OCC(=O)NNC(=S)NC(=O)c2ccc(Br)o2)c(C)c1	11	nt	nt	11	nt	nt	nt	nt	nt
CN1Cc2cccc3c2C(Cc2ccccc2S3)C1 (stereo not given)	-22	1	0	59*	-2	61*	5	19	6
COc1ccc(NS(=O)(=O)c2ccc(C(=O)N3CCC(C)CC3)cc2)cc1	26	-13	24*	91*	40*	76*	40*	39	26*
CCOc1ccc(S(=O)(=O)Nc2cccc(C(=O)NCC(C)(C)N3CCOCC3)c2)cc1	-13	-9	1	2	1	nt	nt	nt	nt
Cc1ccc(C(=O)Nn2c(O)c(C=C3N=c4ccccc4=N3)sc2=S)cc1	35	-10	1	54*	1	52*	3	59*	23*
CCc1ccccc1NC(=O)Nc1ccc2c(c1)OCO2	43	-7	1	64*	-1	2	5	3	9
Cc1cc(C)c(C(=O)OCC(=O)NC(=O)c2ccccc2)c(C)c1	70*	-11	0	58*	1	6	6	46	34*
CC(C)Cn1c(SCC(=O)N2CCc3ccccc3C2)nc(O)cc1=O	nt	-7	1	nt	1	nt	4	nt	2
O=C(C1=C[C@@H](c2ccc(C(F)(F)F)cc2)C[C@@H](OCCCCO)O1)N1CCN(Cc2ccccc2)CC1	1	-5	1	6	0	nt	nt	nt	nt
Cc1ccc(S(=O)(=O)N(C)c2ccc(C(=O)N3CCC(C(N)=O)CC3)cc2)cc1	4	-5	0	4	-1	nt	nt	nt	nt
SMILES	TAAR1 antagonist	OXTR potentiator	V1R ag counter	TAAR1 ag	OXTR agonist	TAAR1 ag confirm	Ga16 nonsel ag	TAAR1 desens	Ga16 nonsel ant
Cn1c(=O)c(NC2CCCCC2)c2c3c(cccc31)C(=O)c1ccccc1-2	66*	nt	nt	87*	nt	120*	124*	78*	83*
CC(=O)c1ccc(NC(=O)N2CCc3ccccc3C2)cc1	21	-19	0	14	-1	nt	nt	nt	nt
C[C@@H](C(=O)NCCc1ccccc1F)N1C(=O)N2CCc3c([nH]c4ccccc34)[C@@]2(C)C1=O	34	-6	1	59*	5	73*	4	46	21
CN(C)S(=O)(=O)c1ccc(C(=O)NCC(=O)N/N=C/c2ccccc2)cc1	nt	-7	1	nt	0	nt	1	nt	5
CCOC(=O)c1cn(Cc2ccccc2)c(C(=O)OC(C)(C)C)c1O	68*	-19	28*	82*	52*	73*	56*	70*	57*
CCCCCNc1nc(-c2ccccc2)nc(-n2ccnc2)n1	-20	-11	-1	0	-2	nt	nt	nt	nt
S=C(Nc1ccc(Cl)c(Cl)c1)NC1CCN(Cc2ccccc2)CC1	74*	-32	39*	112*	42*	98*	57*	89*	67*
CCOc1ccc2noc3c2c1C(=O)c1ccccc1-3	43	-14	75*	69*	59*	26	36*	28	40*
O=C(CC1CCCC1)N[C@@H](Cc1cccnc1)C(=O)N1CCC[C@H]1C(=O)NCCc1ccccc1Cl	78*	nt	nt	70*	nt	87*	13*	90*	5
CCC(C)(C)c1ccc(OCCCC[n+]2ccc(C)cc2)c(C(C)(C)CC)c1	0	-13	8	33	2	nt	nt	nt	nt
COc1ccc(C(OCC(O)CNCCc2ccccc2)c2ccc(OC)cc2)cc1 (stereo not given)	97*	nt	nt	104*	nt	104*	18*	101*	27*
Cc1ccc(C(=O)Nc2ccc(Br)cc2)cc1S(=O)(=O)Nc1ccccn1	0	2	2	66*	2	10	5	6	15
Cn1c(=O)c(NCCO)c2c3c(cccc31)C(=O)c1ccccc1-2	58*	-22	569*	285*	522*	52*	158*	37	48*
O=C(O)CCCN1C(=O)/C(=C/c2ccc(-c3nc4ccccc4s3)o2)SC1=S	82*	-8	0	72*	2	55*	39*	84*	67*
